# Activity calls are given as the source filed them. The calls are words filed in the database; no cut-off is given here.
# Experiments:
# DU-145 [1] = experiment: Antiproliferative activity against human DU145 cells after 96 hrs by WST1 assay; type: functional; conditions: DU-145, 96 h
# Summary of the method: (§1)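 Cells kept in RPMI-1640 with 10% FBS, penicillin and streptomycin at 37 °C in 5% CO2. Seeded at 5000 cells/well, exposed to 10^-9-10^-4 M compound or vehicle for 96 h. Live cells counted by WST-1 and viability expressed as % of mean control, from which GI50 was calculated. Triplicate experiments.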
# MDA-MB-231 [2] = experiment: Antiproliferative activity against human MDA-MB-231 cells after 96 hrs by WST1 assay; type: functional; conditions: MDA-MB-231, 96 h; summary of the method: as §1
# Steryl-sulfatase = target: T1, Steryl-sulfatase (Homo sapiens, UniProt P08842); experiment: Inhibition of steroid sulfatase in placental microsomes; design: species or system Placenta
# T1 sequence (P08842 whole entry): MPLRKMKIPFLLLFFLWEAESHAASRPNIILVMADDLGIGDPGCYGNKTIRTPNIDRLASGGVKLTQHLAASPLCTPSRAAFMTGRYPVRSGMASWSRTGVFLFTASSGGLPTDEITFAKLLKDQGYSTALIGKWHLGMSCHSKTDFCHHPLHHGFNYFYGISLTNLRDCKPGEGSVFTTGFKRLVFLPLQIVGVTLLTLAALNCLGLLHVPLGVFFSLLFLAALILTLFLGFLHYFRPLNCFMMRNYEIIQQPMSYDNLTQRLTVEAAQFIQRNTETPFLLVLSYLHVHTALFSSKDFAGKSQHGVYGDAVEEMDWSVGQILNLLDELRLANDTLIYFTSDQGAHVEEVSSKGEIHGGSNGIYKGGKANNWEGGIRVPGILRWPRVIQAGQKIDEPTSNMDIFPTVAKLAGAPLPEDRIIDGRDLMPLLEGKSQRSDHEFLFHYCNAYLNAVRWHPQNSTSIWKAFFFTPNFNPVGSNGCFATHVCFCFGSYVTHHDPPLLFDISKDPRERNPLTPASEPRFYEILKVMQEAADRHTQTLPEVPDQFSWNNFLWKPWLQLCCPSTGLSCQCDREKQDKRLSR
# Summary of the method: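 Radiometric assay of STS activity in placental microsomes: conversion of tritiated estradiol-3-sulfate to estradiol is measured.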
# MCF7 = experiment: Antiproliferative activity against human MCF7 cells by WST1 assay; type: functional
# DU-145 [3] = experiment: Antitumor activity against human DU145 cells xenografted athymic mouse at 10 mg/kg/day, po after 25 days; type: functional
# Summary of the method: (§2)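 Male NCr-nude mice, 6-8 weeks old, implanted s.c. in the flank with 5 × 10⁶ DU145 cells; treatment began once tumors reached about 50-100 mm³. Dosed orally at 10, 20 or 40 mg/kg once daily for 28 d. Tumor volume was (w² × l)/2 and inhibition read after 25 days of treatment (day 35).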
# DU-145 [4] = experiment: Antitumor activity against human DU145 cells xenografted athymic mouse at 20 mg/kg/day, po after 25 days; type: functional; summary of the method: as §2
# MDA-MB-231 [5] = experiment: Antitumor activity against human MDA-MB-231 cells xenografted athymic mouse at 200 mg/kg, po, once a week for 4 weeks; type: functional, organism-based; design: dose 200 mg/kg
# Summary of the method: (§3)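 Female NCr-nude mice, 6-8 weeks old, bearing MDA-MB-231 xenografts, dosed orally in THF/PG vehicle from day 10. Schedules: 60 mg/kg daily for 28 d (to day 38), 90 mg/kg Mon/Wed/Fri × 4 (to day 36), or 200 mg/kg weekly × 4 (to day 32). Tumor volume was (w² × l)/2; one-way ANOVA against control.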
# MDA-MB-231 [6] = experiment: Antitumor activity against human MDA-MB-231 cells xenografted athymic mouse at 60 mg/kg/day, po after 28 days; type: functional, organism-based; summary of the method: as §3
# MDA-MB-231 [7] = experiment: Antitumor activity against human MDA-MB-231 cells xenografted athymic mouse at 90 mg/kg, po thrice a week for 4 weeks; type: functional, organism-based; design: dose 90 mg/kg; summary of the method: as §3
# DU-145 [8] = experiment: Antitumor activity against human DU145 cells xenografted athymic mouse at 40 mg/kg/day, po after 25 days; type: functional; summary of the method: as §2
Compound,GI50 (DU-145 [1]),GI50 (MDA-MB-231 [2]),further results
C[C@]12CC[C@@H]3c4ccc(OS(N)(=O)=O)cc4CC[C@H]3[C@@H]1CC[C@@H]2OC(N)=O,> 100 µM,> 100 µM,IC50 (Steryl-sulfatase): 0.04 µM; GI50 (MCF7): 45 µM
COc1cc2c(cc1OS(N)(=O)=O)CC[C@@H]1[C@@H]2CC[C@]2(C)[C@@H](OS(N)(=O)=O)CC[C@@H]12,0.34 µM,0.28 µM,–
CC(C)c1cc2c(cc1OS(N)(=O)=O)CC[C@@H]1[C@@H]2CC[C@]2(C)[C@@H](OC(N)=O)CC[C@@H]12,2.4 µM,3.4 µM,–
CCCc1cc2c(cc1OS(N)(=O)=O)CC[C@@H]1[C@@H]2CC[C@]2(C)[C@@H](OC(N)=O)CC[C@@H]12,21 µM,14.5 µM,–
CC(C)(C)c1cc2c(cc1O)CC[C@@H]1[C@@H]2CC[C@]2(C)[C@@H](O)CC[C@@H]12,24 µM,–,–
COc1cc2c(cc1OS(N)(=O)=O)CC[C@@H]1[C@@H]2CC[C@]2(C)[C@@H](OC(N)=O)CC[C@@H]12,1.34 µM,1.15 µM,IC50 (Steryl-sulfatase): 0.52 µM; GI50 (MCF7): 3.5 µM
COc1cc2c(cc1O)CC[C@@H]1[C@@H]2CC[C@]2(C)[C@@H](O)CC[C@@H]12 [2-METHOXYESTRADIOL],–,0.94 µM,–
Cc1cc2c(cc1O)CC[C@@H]1[C@@H]2CC[C@]2(C)[C@@H](O)CC[C@@H]12,51 µM,–,–
C[C@]12CC[C@@H]3c4ccc(OS(N)(=O)=O)cc4CC[C@H]3[C@@H]1CC[C@@H]2OS(N)(=O)=O,11.5 µM,18.3 µM,–
Cc1cc2c(cc1OS(N)(=O)=O)CC[C@@H]1[C@@H]2CC[C@]2(C)[C@@H](OC(N)=O)CC[C@@H]12,1.9 µM,4.7 µM,–
CCCCc1cc2c(cc1O)CC[C@@H]1[C@@H]2CC[C@]2(C)[C@@H](O)CC[C@@H]12,> 100 µM,> 100 µM,–
CCCc1cc2c(cc1O)CC[C@@H]1[C@@H]2CC[C@]2(C)[C@@H](O)CC[C@@H]12,15 µM,16.6 µM,–
CC(C)(C)c1cc2c(cc1OS(N)(=O)=O)CC[C@@H]1[C@@H]2CC[C@]2(C)[C@@H](OC(N)=O)CC[C@@H]12,13 µM,17 µM,–

# The next lines start with results.
GI50 (DU-145 [1]),GI50 (MDA-MB-231 [2]),Compound,further results
61.3 µM,20.4 µM,CCCc1cc2c(cc1OS(N)(=O)=O)CC[C@@H]1[C@@H]2CC[C@]2(C)[C@@H](OC(C)=O)CC[C@@H]12,–
> 10 µM,–,CC(C)(C)c1cc2c(cc1OS(N)(=O)=O)CC[C@@H]1[C@@H]2CC[C@]2(C)[C@@H](OS(N)(=O)=O)CC[C@@H]12,–
10.3 µM,8 µM,CCc1cc2c(cc1O)CC[C@@H]1[C@@H]2CC[C@]2(C)[C@@H](O)CC[C@@H]12,–
0.21 µM,0.21 µM,CCc1cc2c(cc1OS(N)(=O)=O)CC[C@@H]1[C@@H]2CC[C@]2(C)[C@@H](OS(N)(=O)=O)CC[C@@H]12,Activity (DU-145 [3]): 24%; Activity (DU-145 [4]): 27%; Activity (MDA-MB-231 [5]): Active; Activity (MDA-MB-231 [6]): Active; Activity (MDA-MB-231 [7]): Active; Activity (DU-145 [8]): 65%
9 µM,10.7 µM,CCCCc1cc2c(cc1OS(N)(=O)=O)CC[C@@H]1[C@@H]2CC[C@]2(C)[C@@H](OS(N)(=O)=O)CC[C@@H]12,–
23 µM,–,CC(C)c1cc2c(cc1O)CC[C@@H]1[C@@H]2CC[C@]2(C)[C@@H](O)CC[C@@H]12,–
15 µM,> 100 µM,CCCCc1cc2c(cc1OS(N)(=O)=O)CC[C@@H]1[C@@H]2CC[C@]2(C)[C@@H](OC(N)=O)CC[C@@H]12,–
3.4 µM,6.4 µM,CCCc1cc2c(cc1OS(N)(=O)=O)CC[C@@H]1[C@@H]2CC[C@]2(C)[C@@H](OS(N)(=O)=O)CC[C@@H]12,–
1.8 µM,–,CC(C)c1cc2c(cc1OS(N)(=O)=O)CC[C@@H]1[C@@H]2CC[C@]2(C)[C@@H](OS(N)(=O)=O)CC[C@@H]12,–
18.4 µM,21.6 µM,CCCCc1cc2c(cc1OS(N)(=O)=O)CC[C@@H]1[C@@H]2CC[C@]2(C)[C@@H](OC(C)=O)CC[C@@H]12,–
0.22 µM,0.39 µM,CCc1cc2c(cc1OS(N)(=O)=O)CC[C@@H]1[C@@H]2CC[C@]2(C)[C@@H](OC(N)=O)CC[C@@H]12,GI50 (MCF7): 0.64 µM
0.38 µM,0.25 µM,Cc1cc2c(cc1OS(N)(=O)=O)CC[C@@H]1[C@@H]2CC[C@]2(C)[C@@H](OS(N)(=O)=O)CC[C@@H]12,–
1.6 µM,–,CCc1cc2c(cc1OS(N)(=O)=O)CC[C@@H]1[C@@H]2CC[C@]2(C)[C@@H](OC(C)=O)CC[C@@H]12,–

# Reference: ChEMBL document CHEMBL1148769, “3,17-disubstituted 2-alkylestra-1,3,5(10)-trien-3-ol derivatives: synthesis, in vitro and in vivo anticancer activity” (J Med Chem, 2007)
